SMILES strings stand for the structures.

Results on 2 compounds are retold here after ChEMBL document CHEMBL1141109, “Synthesis of an estrogen receptor beta-selective radioligand: 5-[18F]fluoro-(2R,3S)-2,3-bis(4-hydroxyphenyl)pentanenitrile and comparison of in vivo distribution with 16alpha-[18F]fluoro-17beta-estradiol” (J Med Chem, 2005).

Series [1] in a line: Biodistribution of [18F]FES in alpha estrogen receptor knock out mouse uterus after 1 h; (n=3). The settings on record: in vivo. In kind it is ADME, organism-based.
Series [2] can be described thus: Biodistribution of [18F]FES in alpha estrogen receptor knock out mouse muscle after 30 min; (n=3). In kind it is ADME, organism-based, Muscle tissue. The settings on record: in vivo, 0.5 h.
A short description of series [3]: Biodistribution of [18F]FES in beta estrogen receptor knock out mouse liver after 30 min; (n=3). In kind it is ADME, organism-based. The settings on record: in vivo, 0.5 h.
Series [4] in a line: Biodistribution of [18F]FES in beta estrogen receptor knock out mouse thymus after 30 min; (n=3). The format is ADME, organism-based. The settings on record: in vivo, 0.5 h.
A short description of series [5]: Biodistribution of [18F]FES in beta estrogen receptor knock out mouse uterus after 30 min(n=2); mice in nonestrus stage. The format is ADME, organism-based. The settings on record: in vivo, 0.5 h.
A short description of series [6]: Biodistribution of [18F]FES in beta estrogen receptor knock out mouse muscle after 2 h; (n=3). In kind it is ADME, organism-based, Muscle tissue. The settings on record: in vivo.
Series [7] in a line: Biodistribution of [18F]FES in alpha estrogen receptor knock out mouse lung after 1 h; (n=3). The format is ADME, organism-based. The settings on record: in vivo.
Series [8] is described as follows: Biodistribution of [18F]FES in alpha estrogen receptor knock out mouse blood after 30 min; (n=3). The settings on record: in vivo, 0.5 h. The format is ADME, organism-based. In a few lines:
(§1)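 Female αERKO mice were rested 48 h after shipping and fed estrogen-free chow. They were staged by daily vaginal smears and studied in diestrus. Each received 13 µCi [18F]FES in 100 µL 10% ethanol/saline and was sacrificed at 30 min, 1 h or 2 h (n = 3 per time). Tissue uptake is given as %ID/g ± SD.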

Series [9] is described as follows: Biodistribution of [18F]FES in beta estrogen receptor knock out mouse ovaries after 1 h; (n=3). In kind it is ADME, organism-based, Female gonad. The settings on record: in vivo.
A short description of series [10]: Biodistribution of [18F]FES in beta estrogen receptor knock out mouse uterus after 2 h; (n=3). The settings on record: in vivo. The format is ADME, organism-based.
A short description of series [11]: Biodistribution of [18F]FES in alpha estrogen receptor knock out mouse ovaries after 1 h; (n=3). In kind it is ADME, organism-based, Female gonad. The settings on record: in vivo. The method, boiled down:
as §1

The nature of series [12]: Biodistribution of [18F]FES in beta estrogen receptor knock out mouse uterus after 30 min; (n=3). The format is ADME, organism-based. The settings on record: in vivo, 0.5 h.
The nature of series [13]: Biodistribution of [18F]FES in beta estrogen receptor knock out mouse bone after 2 h; (n=3). In kind it is ADME, organism-based, Bone element. The settings on record: in vivo.
A short description of series [14]: Biodistribution of [18F]FES in alpha estrogen receptor knock out mouse lung after 30 min; (n=3). In kind it is ADME, organism-based. The settings on record: in vivo, 0.5 h. The method, boiled down: as §1
The nature of series [15]: Biodistribution of [18F]FES in beta estrogen receptor knock out mouse blood after 1 h; (n=3). In kind it is ADME, organism-based. The settings on record: in vivo.
A short description of series [16]: Biodistribution of [18F]FES in beta estrogen receptor knock out mouse ovaries after 2 h; (n=3). The settings on record: in vivo. The format is ADME, organism-based, Female gonad.
A short description of series [17]: Biodistribution of [18F]FES in alpha estrogen receptor knock out mouse muscle after 2 h; (n=3). The format is ADME, organism-based, Muscle tissue. The settings on record: in vivo. In a few lines:
as §1

The nature of series [18]: Biodistribution of [18F]-FES in alpha estrogen receptor knock out mouse brain after 2 h; (n=3). In kind it is ADME, organism-based. The settings on record: in vivo. The method, boiled down: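 αERKO mice staged in diestrus by vaginal smear after rest on estrogen-free chow. Injected with 13 µCi [18F]FES in 100 µL of 10% ethanol/saline and killed at 30 min, 1 h or 2 h (n=3 each). Tissues weighed and gamma-counted, reported as %ID/g ± SD.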

Series [19] can be described thus: Biodistribution of [18F]FES in alpha estrogen receptor knock out mouse liver after 30 min; (n=3). In kind it is ADME, organism-based. The settings on record: in vivo, 0.5 h. In a few lines: as §1
Series [20] in a line: Biodistribution of [18F]FES in alpha estrogen receptor knock out mouse brain after 1 h; (n=3). In kind it is ADME, organism-based. The settings on record: in vivo. The method, boiled down:
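αERKO mice were kept on estrogen-free chow and studied in diestrus, as staged by vaginal smear. Each was injected with 13 µCi tracer in 100 µL 10% ethanol/saline and killed at 30 min, 1 h or 2 h (n = 3 each). Organ activity was gamma-counted and expressed as %ID/g ± SD.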

A short description of series [21]: Biodistribution of [18F]FES in beta estrogen receptor knock out mouse brain after 2 h; (n=3). The format is ADME, organism-based. The settings on record: in vivo.
Series [22] is described as follows: Biodistribution of [18F]-FEDPN in rat kidney after 2 hr when given in tail vein; (n=5). In kind it is ADME, organism-based. The settings on record: in vivo, iv. The method, boiled down: (§2)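 Immature female Sprague–Dawley rats (<25 days old) anesthetized with isoflurane/O2. Given 20 µCi tracer by tail vein in 150 µL of 20% ethanol/saline. […] Killed at 30 min, 1 h or 2 h. Blood and organs blotted, weighed and gamma-counted against a standard dilution of the injectate. Reported as %ID/g ± SD, n=5.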

Series [23] is described as follows: Biodistribution of [18F]FEDPN in alpha estrogen receptor knock out mouse bone after 30 min; (n=3). The format is ADME, organism-based, Bone element. The settings on record: in vivo, 0.5 h. In a few lines:
(§3)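 ERKO female mice (αERKO or βERKO), rested 48 h after shipping, placed on estrogen-free chow, and staged by daily vaginal smears. Injected in a nonestrous stage with 11 µCi [18F]FEDPN in 130 µL of 10% ethanol/saline. Killed at 30 min, 1 h or 2 h. Organs counted and reported as %ID/g ± SD, three animals per point.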

A short description of series [24]: Biodistribution of [18F]-FEDPN in rat fat after 2 hr when given in tail vein; (n=5). The format is ADME, organism-based, Adipose tissue. The settings on record: in vivo, iv. In a few lines:
as §2

Series [25] is described as follows: Biodistribution of [18F]FEDPN in alpha estrogen receptor knock out mouse blood after 1 h; (n=3). In kind it is ADME, organism-based. The settings on record: in vivo. The method, boiled down:
as §3

Series [26] is described as follows: Biodistribution of [18F]FEDPN in beta estrogen receptor knock out mouse brain after 2 h; (n=3). The format is ADME, organism-based. The settings on record: in vivo. In a few lines: (§4)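 αERKO and βERKO mice, staged by daily vaginal smears and kept on estrogen-free chow, were studied in a nonestrous stage. Each mouse received 11 μCi of tracer in 130 μL of 10% ethanol/saline. Mice were killed at 30 min, 1 h or 2 h (n = 3 each). Organs were removed, blotted, weighed and gamma-counted against an injectate standard. Uptake is given as %ID/g ± SD.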

A short description of series [27]: Biodistribution of [18F]FEDPN in alpha estrogen receptor knock out mouse spleen after 30 min; (n=3). In kind it is ADME, organism-based. The settings on record: in vivo, 0.5 h. The method, boiled down:
as §4

A short description of series [28]: Biodistribution of [18F]FEDPN in rat liver after 30 min when given in tail vein; (n=5). The format is ADME, organism-based. The settings on record: in vivo, iv, 0.5 h. In a few lines:
(§5)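 Immature female Sprague–Dawley rats (<25 days old) under isoflurane/O2 got 20 µCi tracer in 150 µL 20% ethanol/saline by tail vein. […] Rats were killed at 30 min, 1 h or 2 h. Organs were blotted, weighed and gamma-counted against an injectate standard. Data are %ID/g ± SD, five rats per point.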

A short description of series [29]: Biodistribution of [18F]FEDPN in alpha estrogen receptor knock out mouse lung after 1 h; (n=3). The format is ADME, organism-based. The settings on record: in vivo. The method, boiled down:
as §4

Series [30] in a line: Biodistribution of [18F]-FEDPN in rat lung after 1 hr block when given in tail vein; (n=5). The format is ADME, organism-based. The settings on record: in vivo, iv. The method, boiled down:
as §2

Series [31] in a line: Biodistribution of [18F]-FEDPN in rat thymus after 1 hr when given in tail vein; (n=5). The format is ADME, organism-based. The settings on record: in vivo, iv. In a few lines: as §2
Series [32] is described as follows: Biodistribution of [18F]FEDPN in rat bone after 1 h when given in tail vein; (n=5). The format is ADME, organism-based, Bone element. The settings on record: in vivo, iv. In a few lines: as §5
The nature of series [33]: Biodistribution of [18F]FEDPN in alpha estrogen receptor knock out mouse bone after 2 h; (n=3). In kind it is ADME, organism-based, Bone element. The settings on record: in vivo. In a few lines:
as §3

The nature of series [34]: Biodistribution of [18F]-FEDPN in rat blood after 1 hr block when given in tail vein; (n=5). In kind it is ADME, organism-based. The settings on record: in vivo, iv. The method, boiled down:
as §2

Series [35] is described as follows: Biodistribution of [18F]FEDPN in beta estrogen receptor knock out mouse spleen after 30 min; (n=3). In kind it is ADME, organism-based. The settings on record: in vivo, 0.5 h. In a few lines: as §4
Series [36] in a line: Biodistribution of [18F]-FEDPN in rat ovaries after 1 hr when given in tail vein; (n=5). In kind it is ADME, organism-based, Female gonad. The settings on record: in vivo, iv. In a few lines:
as §2

A short description of series [37]: Biodistribution of [18F]FEDPN in beta estrogen receptor knock out mouse brain after 30 min; (n=3). In kind it is ADME, organism-based. The settings on record: in vivo, 0.5 h. The method, boiled down: as §4

For the compound `C[C@]12CC[C@@H]3c4ccc(O)cc4CC[C@H]3[C@@H]1C[C@@H](F)[C@@H]2O` [FLUOROESTRADIOL], the Biodistribution is 0.82 %ID/g in series [1]; 0.77 %ID/g in [2]; 9.45 %ID/g in [3]; 1.38 %ID/g in series [4]; 18.86 %ID/g in series [5]; 0.54 %ID/g in series [6]. The Biodistribution in [7] turned out to be 0.39 %ID/g; in [8], 0.65 %ID/g; in series [9] it was 5.61 %ID/g; in series [10], 9.23 %ID/g; in series [11] it was 0.49 %ID/g; in [12], 8.34 %ID/g. The Biodistribution in series [13] is recorded as 0.53 %ID/g; in series [14], 2.19 %ID/g; in [15], 0.3 %ID/g; in series [16], 3.4 %ID/g; in series [17], 0.11 %ID/g; in series [18], 0.03 %ID/g. In addition, the Biodistribution in series [19] amounted to 7.47 %ID/g; in series [20] it was 0.07 %ID/g; in series [21], 0.14 %ID/g.

Take `N#C[C@H](c1ccc(O)cc1)[C@@H](CCF)c1ccc(O)cc1`: the Biodistribution in series [22] was found to be 0.97 %ID/g; in series [23] it was 3.47 %ID/g; in series [24] it was 0.1 %ID/g; in series [25] it was 0.42 %ID/g; in [26], 0.3 %ID/g; in [27], 0.99 %ID/g. Besides, the Biodistribution in series [28] was found to be 1.42 %ID/g; in [29] it was 2.04 %ID/g; in series [30], 0.27 %ID/g; in [31], 0.29 %ID/g; in series [32], 2.22 %ID/g; in series [33] it was 5.45 %ID/g. Besides, the Biodistribution came to 0.3 %ID/g in [34], 0.87 %ID/g in series [35], 0.67 %ID/g in series [36] and 0.93 %ID/g in [37].
